# Assay results from different studies.
# Lines come from different studies, so protocols differ.
# Target: Tyrosine-protein kinase Yes (YES1, Homo sapiens, UniProt P07947)
SMILES,test,setting,remaining binding
Cc1cnc(Nc2ccc(C(=O)N3CCC(N4CCCC4)CC3)cc2)nc1-c1cc2ccccc2s1,"binding, competition with immobilised ligand",1 µM,43%
O=C(N[C@H]1CCCCC/C=C\C2C[C@@]2(C(=O)O)NC(=O)[C@@H]2C[C@@H](Oc3ccncc3)CN2C1=O)OC1CCCC1 (stereo partly shown),"binding, competition with immobilised ligand",1 µM,100%
COc1ncc2cc3ccccc3nc2c1C#N,"cell-free assay, competition with immobilised ligand",5 µM,100%
C[C@@H]1CCN(c2nccc(-c3cnn4ncccc34)n2)C1,binding,1 µM,100%
COc1cnc(Nc2cccc(S(N)(=O)=O)c2)nc1N1CCN(c2ccccc2)CC1,"binding, competition with immobilised ligand",1 µM,89%
C[C@@H](c1ccc(-n2cnc3c(N)ncnc32)cc1)N1CCc2nn(C)c(Cc3ccccc3)c2C1=O,"binding, competition with immobilised ligand",0.1 µM,74%
O=C(Nc1c[nH]nc1C(=O)NC1CCNCC1)c1cc(F)cc(F)c1,"binding, competition with immobilised ligand",1 µM,100%
Nc1ncc2c(n1)-c1c([nH]c3ccc(C#CC4CC4)cc13)CCCC2,"binding, competition with immobilised ligand",1 µM,100%
COc1cnc(Nc2cccc(S(N)(=O)=O)c2)nc1N1CCN(c2ccccc2)C(=O)C1,"binding, competition with immobilised ligand",1 µM,100%
CC1CCCN1c1nccc(-c2cnn3ncccc23)n1 (stereo not shown),binding,1 µM,89%
CN1CCN(c2ccc(Nc3nccc(-c4cccc([N+](=O)[O-])c4)n3)cc2C(F)(F)F)CC1,binding,10 µM,32%
CC(=O)Nc1c(C(C)=O)c(=O)n(C)c2nc(-c3ccc(Cl)cc3Cl)c(-c3ccc(Cl)cc3)cc12,"cell-free assay, competition with immobilised ligand",1 µM,100%
CN(C)c1nccc(-c2cnn3ncccc23)n1,binding,1 µM,78%
Cc1nc(C2CCN(C(=O)c3ccc(OC(F)(F)F)cc3N)CC2)c2ncc(N3CCN(C)CC3)cc2n1,"cell-free assay, competition with immobilised ligand",1 µM,100%
N[C@@H]1CCN(c2nccc(-c3cnn4ncccc34)n2)C1,binding,1 µM,100%
O=C(c1ccc(Nc2ncc(Cl)c(-c3cc4ccccc4s3)n2)cc1)N1CCC(N2CCCC2)CC1,"binding, competition with immobilised ligand",1 µM,71%
CN(CCCC(F)(F)F)c1nccc(-c2cnn3ncccc23)n1,binding,1 µM,94%
CN([C@@H]1CCc2c(CC(=O)O)c3cc(S(C)(=O)=O)ccc3n2C1)S(=O)(=O)c1ccc(F)cc1,"cell-free assay, competition with immobilised ligand",1 µM,88%
Cc1cnn2ncc(-c3ccnc(N(C)C)n3)c2c1,binding,1 µM,100%
CSc1cccnc1N1CCN(Cc2nc3ccccc3[nH]2)CC1,"cell-free assay, competition with immobilised ligand",1 µM,100%
O=C(NCCCN1CCOCC1)c1ccc(Nc2nccc(-c3cc4ccccc4s3)n2)cc1,"binding, competition with immobilised ligand",1 µM,91%
CN(c1ccnc(CNc2nc(Nc3ccc4c(c3)CC(=O)N4)ncc2C(F)(F)F)n1)S(C)(=O)=O,"cell-free assay, competition with immobilised ligand",1 µM,77%
CCN1CCN(Cc2ccc(C(=O)Nc3ccc(C)c(Oc4ccc5c(c4)CC(=O)N5)c3)cc2C(F)(F)F)CC1,"binding, competition with immobilised ligand",1 µM,98%
CC(=O)C1=C(C)N(c2cccc(C(F)(F)F)c2)C(=O)N[C@@H]1c1ccc(C#N)nc1,"cell-free assay, competition with immobilised ligand",1 µM,81.1%
Cc1ccc(-n2nc(C(C)(C)C)cc2NC(=O)Nc2ccc(-n3c(N)c(C(N)=O)c4nc5ccccc5nc43)cc2)cc1,"cell-free assay, competition with immobilised ligand",1 µM,9.6%
